Experiment: Human plasma stability assay
Assay type: in vitro ADME
Conditions: 37 °C
Method in brief: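 Lyophilised human plasma reconstituted in sterile water, stored in aliquots at −80 °C, and thawed at room temperature (three aliquots per compound). Each aliquot spiked with test compound from a 2 mM DMSO stock; Angiotensin I as positive control. Incubated at 37 °C. Samples taken at […], quenched with water/acetonitrile, centrifuged (17 000g, 4 °C, 1 h), and supernatants concentrated.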

For “Angiotensin I (DRVYIHPFHL; Angiotensin-1; UniProt P01019 25-34, looked up)”, the “Time to complete degradation in human plasma” value was no more than 4 h.

— article PMC8796305 (ACS Central Science, 2022)
